ChEMBL document CHEMBL1157559, “Synthesis and biological evaluation of novel pyrazolyl-2,4-thiazolidinediones as anti-inflammatory and neuroprotective agents” (Bioorg Med Chem, 2010)
Activity calls are given as the source filed them. The calls are words filed in the database; no cut-off is given here.

Tests used:
[1] = test system: THP-1; experiment: Cytotoxicity against LPS and IFN-gamma-stimulated human THP1 cells after 24 hrs; format: functional, cell-based; settings: THP-1, 24 h
How it was run: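 THP-1 cells, 24-well, in DMEM-F12 with 5% FBS. Compound or DMSO added 15 min before LPS 0.5 µg/mL plus IFN-γ 150 U/mL. After 24 h, LDH release (fraction of Triton-lysed value, OD 490) and MTT were read. EC50 taken from curves of at least three independent experiments; the lower of the two assay values was reported.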

[2] = test system: Rattus norvegicus; experiment: Antiinflammatory activity in Wistar albino rat acute inflammatory model assessed as inhibition of formalin-induced paw edema at 20 mg/kg, po administered 1 hr before formalin challenge measured after 1 hr by plethysmometer relative to control; format: functional; design: scale not given: the % may be the effect or the level left
How it was run: (§1)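 Male Wistar rats, 180–200 g, groups of five. Test compound 20 mg/kg po; 1 h later 0.1 mL 2% formalin injected subplantar into left hind paw under light ether anesthesia. Paw volume by water plethysmometer at 0 and 1, 2, 3, 4 h after formalin. % inhibition = (Vt−V0)control minus (Vt−V0)treated, divided by (Vt−V0)control ×100. Mean ± SEM, ANOVA with Student–Newman–Keuls.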

[3] = test system: Rattus norvegicus; experiment: Antiinflammatory activity in Wistar albino rat acute inflammatory model assessed as inhibition of formalin-induced paw edema at 20 mg/kg, po administered 1 hr before formalin challenge measured after 2 hrs by plethysmometer relative to control; format: functional; design: scale not given: the % may be the effect or the level left; how it was run: as §1
[4] = test system: Rattus norvegicus; experiment: Antiinflammatory activity in Wistar albino rat sub-acute inflammatory model assessed as inhibition of turpentine oil-induced granuloma pouch exudate volume at 20 mg/kg, po 1 hr before turpentine oil challenge for 7 days assessed measured on day 8; format: functional
How it was run: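 Male rats 120–150 g, five per group. Subcutaneous dorsal pouch made under ether with 2 mL air, then 0.5 mL turpentine oil injected. Compound 20 mg/kg po 1 h before turpentine, then daily for seven days. On day 8 exudate drawn by syringe under anesthesia and volume measured. % inhibition = (Vcontrol − Vtreated)/Vcontrol ×100.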

[5] = test system: HL-60; experiment: Inhibition of phagocyte respiratory burst in human HL60 cells after 6 to 7 days by luminol-induced chemiluminescence; format: functional, cell-based
How it was run: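 HL-60 cells differentiated 6–7 days in DMEM-F12 with 10% FBS and 1.3% DMSO, washed into serum-free, phenol red-free medium, then held 30 min at 37 °C before compound or DMSO was added. Luminol injected, 7.5 min baseline recorded, then FMLP injected (final 1 µM; luminol 5 mM; DMSO 0.5%). Chemiluminescence recorded 30 min at 37 °C; read-out was area under the curve.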

[6] = test system: Rattus norvegicus; experiment: Antiinflammatory activity in Wistar albino rat acute inflammatory model assessed as inhibition of formalin-induced paw edema at 20 mg/kg, po administered 1 hr before formalin challenge measured after 4 hrs by plethysmometer relative to control; format: functional; design: scale not given: the % may be the effect or the level left; how it was run: as §1
[7] = test system: THP-1; experiment: Inhibition of MCP1 release in human THP1 cells after 24 hrs by ELISA; format: functional, cell-based
How it was run: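 THP-1 cells pretreated 15 min with compound, then stimulated with LPS 0.5 µg/mL plus IFN-γ 150 U/mL. After 24 h, MCP-1 (ng/mL) measured in cell-free medium by ELISA.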

[8] = test system: Rattus norvegicus; experiment: Antiinflammatory activity in Wistar albino rat acute inflammatory model assessed as inhibition of formalin-induced paw edema at 20 mg/kg, po administered 1 hr before formalin challenge measured after 3 hrs by plethysmometer relative to control; format: functional; design: scale not given: the % may be the effect or the level left; how it was run: as §1
[9] = test system: Rattus norvegicus; experiment: Antiinflammatory activity in Wistar albino rat sub-acute inflammatory model assessed as inhibition of formalin-induced paw edema at 20 mg/kg, po administered daily for 7 days by plethysmometer relative to control; format: functional; settings: 168 h
How it was run: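 Rats dosed orally at 20 mg/kg daily for 7 consecutive days. 0.1 mL 2% formalin given subplantar in left hind paw under light ether 1 h after the first oral dose, with a second injection on day 3. Paw edema weight (g) measured on day 8. % inhibition = (control − treated)/control ×100. Groups of five.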

[10] = Acute toxicity in po dosed Swiss albino mouse after 24 hrs; format: organism-based; settings: in vivo, read-out: ALD50
How it was run: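 Four groups of five Swiss albino mice (20–30 g), fasted 24 h beforehand, given compounds orally at graded doses of 0–300 mg/kg. Mortality recorded at each dose level after 24 h to estimate the acute lethal dose (ALD50).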

[11] = test system: Rattus norvegicus; experiment: Antiinflammatory activity in po dosed Wistar albino rat acute inflammatory model assessed as inhibition of formalin-induced paw edema administered 1 hr before formalin challenge measured after 3 hrs by plethysmometer; format: functional
How it was run: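 Rats dosed orally at 5, 10, 20, 40 and 50 mg/kg body weight. Edema volume inhibition measured 3 h after subplantar formalin (2%, 0.1 mL), and ED50 determined from these doses.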

[12] = test system: SH-SY5Y; experiment: Neuroprotective activity in human SH-SY5Y cells assessed as inhibition of H2O2-induced cytotoxicity after 72 hrs by LDH assay; format: functional, cell-based
How it was run: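 SH-SY5Y cells plated in DMEM-F12 with 5% FBS. After 24 h, medium replaced with medium containing H2O2 (500 µM in methods, 250 µM in figure legend), and compound added directly at that time. Cell death measured by LDH release 72 h later.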

[13] = test system: SH-SY5Y; experiment: Neuroprotective activity in human SH-SY5Y cells assessed as inhibition of LPS, IFN-gamma-stimulated THP1 cellular supernatant-induced cytotoxicity after 72 hrs by LDH assay; format: functional, cell-based
How it was run: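 SH-SY5Y cells plated 24 h, then medium replaced with supernatant from THP-1 cells stimulated with LPS + IFN-γ for 48 h. Compound added directly to the SH-SY5Y cells at the time of transfer. Cell death measured by LDH release after 72 h; 4–6 independent experiments.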

[14] = biological target: T1, Prostaglandin G/H synthase 2 (Homo sapiens) (UniProt P35354); settings: at 10 µM
T1 sequence (whole entry): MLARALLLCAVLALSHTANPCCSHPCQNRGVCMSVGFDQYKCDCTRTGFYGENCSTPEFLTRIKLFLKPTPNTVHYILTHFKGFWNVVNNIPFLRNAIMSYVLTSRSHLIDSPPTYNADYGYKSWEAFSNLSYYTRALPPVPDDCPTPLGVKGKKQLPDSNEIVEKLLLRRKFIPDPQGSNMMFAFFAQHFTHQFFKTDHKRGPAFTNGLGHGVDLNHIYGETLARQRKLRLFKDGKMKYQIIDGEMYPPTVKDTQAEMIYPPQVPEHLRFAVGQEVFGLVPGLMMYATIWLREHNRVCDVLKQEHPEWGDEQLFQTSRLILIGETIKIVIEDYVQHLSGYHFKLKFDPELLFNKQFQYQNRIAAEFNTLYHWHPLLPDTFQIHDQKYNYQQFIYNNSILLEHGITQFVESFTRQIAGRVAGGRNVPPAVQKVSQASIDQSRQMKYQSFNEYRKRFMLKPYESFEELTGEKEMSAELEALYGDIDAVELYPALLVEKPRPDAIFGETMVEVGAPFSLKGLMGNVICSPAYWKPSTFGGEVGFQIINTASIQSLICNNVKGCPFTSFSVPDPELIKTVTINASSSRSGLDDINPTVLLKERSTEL

[15] = test system: Rattus norvegicus; experiment: Gastrointestinal toxicity in Wistar albino rat assessed as hyperemia at 100 mg/kg/day, po administered twice daily for 3 days; format: organism-based; design: route oral; settings: in vivo, 72 h
How it was run: (§2)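 Male rats 180–200 g, groups of five, fasted 12 h with water available. Compounds given orally as two equal doses at 0 and 12 h, 100 mg/kg per day, for three successive days; vehicle control 1% gum acacia. Rats killed 6 h after last dose. Stomach opened along greater curvature, washed with cold saline and inspected under 3× lens for hyperemia, hemorrhage, erosions or ulcers.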

[16] = test system: SH-SY5Y; experiment: Antineurotoxicity in human SH-SY5Y cells assessed as inhibition human THP1 cell supernatant-induced cytotoxicity compound pretreated 24 to 48 hrs to THP1 cells measured after 72 hrs of supernatant addition; format: functional, cell-based
How it was run: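 THP-1 cells in DMEM-F12 with 5% FBS, pretreated 15 min with compound or DMSO, then stimulated with LPS 0.5 µg/mL plus IFN-γ 150 U/mL for 24 or 48 h. Cell-free supernatant transferred to SH-SY5Y cells plated 24 h earlier. After 72 h, viability by LDH release and MTT. IC50 from curves of at least three independent experiments.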

[17] = biological target: T2, Prostaglandin G/H synthase 1 (Ovis aries) (UniProt P05979); experiment: Inhibition of ovine COX1 at 10 uM
T2 sequence (whole entry): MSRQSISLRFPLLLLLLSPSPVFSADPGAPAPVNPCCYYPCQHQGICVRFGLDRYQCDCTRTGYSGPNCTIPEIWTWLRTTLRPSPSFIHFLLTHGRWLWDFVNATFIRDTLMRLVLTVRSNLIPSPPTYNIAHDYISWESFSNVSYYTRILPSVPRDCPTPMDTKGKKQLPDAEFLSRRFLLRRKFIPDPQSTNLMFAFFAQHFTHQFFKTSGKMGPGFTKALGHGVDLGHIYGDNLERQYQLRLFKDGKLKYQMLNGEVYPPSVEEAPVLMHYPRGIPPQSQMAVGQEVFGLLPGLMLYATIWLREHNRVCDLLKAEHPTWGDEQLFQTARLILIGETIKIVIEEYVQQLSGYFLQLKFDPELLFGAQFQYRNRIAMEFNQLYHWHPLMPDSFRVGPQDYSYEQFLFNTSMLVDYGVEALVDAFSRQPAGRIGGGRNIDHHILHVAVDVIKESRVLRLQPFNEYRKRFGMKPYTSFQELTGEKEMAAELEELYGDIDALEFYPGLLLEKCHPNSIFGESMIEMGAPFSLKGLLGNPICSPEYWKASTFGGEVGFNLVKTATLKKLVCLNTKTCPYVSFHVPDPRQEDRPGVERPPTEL
How it was run: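 Kit assay with ovine COX-1, run per manufacturer's protocol. Read-out was percent inhibition of prostaglandin production, with compound at 10 µM and three experiments.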

[18] = test system: Rattus norvegicus; experiment: Gastrointestinal toxicity in Wistar albino rat assessed as ulceration at 100 mg/kg/day, po administered twice daily for 3 days; format: organism-based; design: route oral; settings: in vivo, 72 h; how it was run: as §2

O=C1NC(=O)/C(=C/c2cn(-c3ccccc3)nc2-c2ccccc2)S1
EC50 [1]: 50 µM | Activity [2]: 35% | Activity [3]: 38% | inhibition in vivo at 20 mg/kg [4]: 53% | IC50 [5]: 8 µM | Activity [6]: 43% | inhibition [7]: inactive | Activity [8]: 43% | inhibition in vivo at 20 mg/kg [9]: 53% | LD50 at 24 h [10]: > 300 mg/kg | ED50 [11]: 21.3 mg/kg

C=CCN1C(=O)S/C(=C\c2cn(-c3ccccc3)nc2-c2ccc(Cl)cc2)C1=O
EC50 [1]: 120 µM | Activity [2]: 53% | Activity [3]: 63% | inhibition in vivo at 20 mg/kg [4]: 50% | inhibition [12]: inactive | inhibition [13]: inactive | Activity [6]: 66% | inhibition [14]: 13.6% | Activity [15]: Non-toxic | inhibition [7]: inactive | Activity [8]: 72% | IC50 [16]: 10 µM | inhibition in vivo at 20 mg/kg [9]: 47% | inhibition [17]: 26.5% | LD50 at 24 h [10]: > 300 mg/kg | ED50 [11]: 15.4 mg/kg | Activity [18]: 0%

Cc1ccc(-c2cc(C(F)(F)F)nn2-c2ccc(S(N)(=O)=O)cc2)cc1 [CELECOXIB]
EC50 [1]: 50 µM | Activity [2]: 41% | Activity [3]: 50% | inhibition in vivo at 20 mg/kg [4]: 54% | Activity [6]: 68% | inhibition [7]: inactive | Activity [8]: 60% | IC50 [16]: 5 µM | inhibition in vivo at 20 mg/kg [9]: 50% | ED50 [11]: 14.3 mg/kg | Activity [18]: 0%

O=C1NC(=O)/C(=C/c2cn(-c3ccccc3)nc2-c2ccc(Cl)cc2)S1
EC50 [1]: > 100 µM | Activity [2]: 41% | Activity [3]: 50% | inhibition in vivo at 20 mg/kg [4]: 44% | IC50 [5]: 0.8 µM | Activity [6]: 74% | inhibition [7]: inactive | Activity [8]: 74% | inhibition in vivo at 20 mg/kg [9]: 42% | LD50 at 24 h [10]: > 300 mg/kg | ED50 [11]: 13 mg/kg
